For one assay, the system named is HT-29. Kind of assay: Antiproliferative activity against human HT-29 cells incubated for 72 hrs by SRB assay. Type of assay: functional, cell-based. Conditions: HT-29, 72 h. The gist of the method: (§1)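 Purified isolates were screened for cytotoxicity against HT-29 and PC-3 human cancer cells, with paclitaxel as the positive control for both lines.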
(The SRB assay estimates cell density from bound dye.)

The test system of another assay is PC-3. Kind of assay: Antiproliferative activity against human PC3 cells incubated for 72 hrs by SRB assay. Format: functional, cell-based. Conditions: PC-3, 72 h. The gist of the method: as §1

This is an account of results in ChEMBL document CHEMBL4414620, “Structurally Modified Cyclopenta[b]benzofuran Analogues Isolated from Aglaia perviridis” (J Nat Prod, 2019).

In general, IC50 refers to the concentration that gives 50% inhibition. Read a high IC50 as weaker potency. For the compound `COc1ccc([C@@]23Oc4cc5c(c(OC)c4[C@]2(O)[C@H](O)[C@H](C(N)=O)[C@H]3c2ccccc2)[C@@H]2OC[C@H]([C@@H](O)CO)O[C@@H]2O5)cc1`, the IC50 in the assay on HT-29 and in the assay with PC-3 was more than 10 µM in each case.
In the case of `COc1ccc([C@@]23Oc4cc5c(c(OC)c4[C@]2(O)[C@H](O)[C@H](C(N)=O)[C@H]3c2ccccc2)[C@H]2OC[C@H]([C@H](O)CO)O[C@H]2O5)cc1`, the IC50 with HT-29 and with PC-3 was more than 10 µM in each case.
Consider `COc1ccc([C@@]23Oc4cc5c(c(OC)c4[C@]2(O)[C@H](O)[C@H](C(N)=O)[C@H]3c2ccccc2)[C@@H]2OC[C@H]([C@H](O)CO)O[C@@H]2O5)cc1`, for which the IC50 in the assay on HT-29 and in the assay with PC-3 was more than 10 µM throughout.
Regarding `COc1ccc([C@@]23Oc4cc5c(c(OC)c4[C@]2(O)[C@H](O)[C@H](C(N)=O)[C@H]3c2ccccc2)[C@H]2OC[C@H]([C@@H](O)CO)O[C@H]2O5)cc1`, the IC50 in the assay on HT-29 and in the assay with PC-3 was more than 10 µM in each case.
Take `COc1ccc([C@@]23Oc4cc(O[C@@H]5O[C@@H]([C@@H](O)CO)COC5O)cc(OC)c4[C@]2(O)[C@H](O)[C@H](C(N)=O)[C@H]3c2ccccc2)cc1` (mixture of isomers): the IC50 in the assay with HT-29 and in the assay on PC-3 was 2.3 µM throughout.
